Assay results reported in ChEMBL document CHEMBL1138564, “Microwave-induced synthesis and anti-microbial activities of 7,10,11,12-tetrahydrobenzo[c]acridin-8(9H)-one derivatives” (2009).
Converted amounts (≈) assume the structure as drawn. The source made the active and inactive calls. No cut-off for these calls is given here.

Key:
Bacillus subtilis [1] = assay: Antimicrobial activity against Bacillus subtilis NCIM 2063 at 1000 ug/disk after 24 hrs by disk diffusion method; assay type: functional; conditions: NCIM 2063, 24 h, read-out: DIZ
Method in brief: (§1)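 Disc diffusion on Mueller–Hinton agar. 100 µl of bacterial suspension at 10⁸ CFU/ml is spread on the plate. Discs carry test compounds at two loadings, dissolved in DMSO; DMSO alone serves as negative control. Ofloxacin disc is the positive reference. Plates are incubated at 37 °C for 24 h, and the inhibition zone diameter is measured.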

Aliivibrio fischeri = assay: Antimicrobial activity against Vibrio fischeri NCIM 2154 at 1000 ug/disk after 24 hrs by disk diffusion method; assay type: functional; conditions: for zone of inhibition at 1000 µg/disc: NCIM 2154, 24 h, read-out: DIZ
Method in brief: (§2)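 Disc diffusion. 100 µl of bacterial suspension at 10⁸ CFU/ml was spread on Mueller–Hinton agar. Discs loaded with test compound dissolved in DMSO were placed on the lawn, with a DMSO-only disc as negative control. Plates were incubated at 37 °C for 24 h, and the inhibition zone diameter was measured.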

Salmonella typhimurium [2] = assay: Antimicrobial activity against Salmonella Typhimurium NCIM 2501 at 500 ug/disk after 24 hrs by disk diffusion method; assay type: functional, Salmonella enterica subsp. enterica serovar Typhimurium; conditions: for zone of inhibition at 500 µg/disc: Salmonella enterica, NCIM 2501, 24 h, read-out: DIZ; method in brief: as §2
Aspergillus niger [3] = assay: Antimicrobial activity against Aspergillus niger NCIM 902 at 500 ug/disk after 72 hrs by disk diffusion method; assay type: functional; conditions: NCIM 1196, 72 h, in the assay text read “NCIM 1196” for “NCIM 902”, read-out: DIZ
Method in brief: (§3)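 Disc diffusion on Sabouraud's dextrose agar. 100 µl of fungal suspension at 10⁶ CFU/ml is spread on the plate. Discs carry test compounds at two loadings in DMSO; DMSO alone is the negative control. Clotrimazole disc is the positive reference. Plates are incubated at 27 °C for 72 h, and the zone of inhibition diameter is measured.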

Aspergillus niger [4] = assay: Antimicrobial activity against Aspergillus niger NCIM 902 at 1000 ug/disk after 72 hrs by disk diffusion method; assay type: functional; conditions: NCIM 1196, 72 h, in the assay text read “NCIM 1196” for “NCIM 902”, read-out: DIZ; method in brief: as §3
Rhodotorula mucilaginosa [5] = assay: Antimicrobial activity against Rhodotorula rubra NCIM 3174 at 1000 ug/disk after 72 hrs by disk diffusion method; assay type: functional; conditions: NCIM 3174, 72 h, read-out: DIZ
Method in brief: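 Fungal disc diffusion. 100 µl of suspension at 10⁶ CFU/ml was spread on Sabouraud's dextrose agar. Discs carrying test compound in DMSO were applied, with a DMSO-only disc as negative control. Plates were incubated at 27 °C for 72 h, and the zone of inhibition diameter was measured.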

Aspergillus parasiticus = assay: Antimicrobial activity against Aspergillus parasiticus NCIM 904 at 1000 ug/disk after 72 hrs by disk diffusion method; assay type: functional; conditions: NCIM 904, 72 h, read-out: DIZ; method in brief: as §3
Klebsiella aerogenes [6] = assay: Antimicrobial activity against Klebsiella aerogenes NCIM 2239 at 1000 ug/disk after 24 hrs by disk diffusion method; assay type: functional; conditions: for zone of inhibition at 1000 µg/disc: NCIM 2239, 24 h, read-out: DIZ; method in brief: as §1
Pseudomonas aeruginosa [7] = assay: Antimicrobial activity against Pseudomonas aeruginosa NCIM 2200 at 1000 ug/disk after 24 hrs by disk diffusion method; assay type: functional; conditions: for zone of inhibition at 1000 µg/disc: NCIM 2200, 24 h, read-out: DIZ; method in brief: as §1
Staphylococcus = assay: Antimicrobial activity against Staphylococcus albus NCIM 2178 after 24 hrs by serial dilution method; assay type: functional; conditions: NCIM 2178, 24 h
Proteus vulgaris = assay: Antimicrobial activity against Proteus vulgaris NCIM 2027 after 24 hrs by serial dilution method; assay type: functional; conditions: NCIM 2027, 24 h
Method in brief: (§4)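 Broth dilution MIC in nutrient broth, run only for organisms found sensitive in disc diffusion. Compounds are two-fold serially diluted in 1 ml sterile broth per tube, spanning 3.9 to 1000. Inoculated tubes are incubated at 37 °C for 24 h.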

Aspergillus niger [8] = assay: Antimicrobial activity against Aspergillus niger NCIM 902 after 72 hrs by serial dilution method; assay type: functional; conditions: NCIM 1196, 72 h, in the assay text read “NCIM 1196” for “NCIM 902”
Method in brief: (§5)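 MIC by broth dilution in Sabouraud's dextrose broth, only for fungi sensitive in disc diffusion. Two-fold serial dilutions of compounds are made in 1 ml broth per tube, range 3.9 to 1000. Inoculated tubes are incubated at 27 °C for 72 h.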

Rhodotorula mucilaginosa [9] = assay: Antimicrobial activity against Rhodotorula rubra NCIM 3174 after 72 hrs by serial dilution method; assay type: functional; conditions: NCIM 3174, 72 h
Method in brief: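 MIC by broth dilution in Sabouraud's dextrose broth, run only on fungi found sensitive in the disc assay. Twofold serial dilutions were made in 1 ml broth per tube, covering 3.9 to 1000. Inoculated tubes were incubated at 27 °C for 72 h.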

Penicillium chrysogenum = assay: Antimicrobial activity against Penicillium chrysogenum NCIM 707 after 72 hrs by serial dilution method; assay type: functional; conditions: NCIM 707, 72 h; method in brief: as §5
Lipomyces lipofer = assay: Antimicrobial activity against Lipomyces lipofer NCIM 3252 after 72 hrs by serial dilution method; assay type: functional; conditions: NCIM 3252, 72 h; method in brief: as §5
Pseudomonas aeruginosa [10] = assay: Antimicrobial activity against Pseudomonas aeruginosa NCIM 2200 after 24 hrs by serial dilution method; assay type: functional; conditions: NCIM 2200, 24 h; method in brief: as §4
Klebsiella aerogenes [11] = assay: Antimicrobial activity against Klebsiella aerogenes NCIM 2239 after 24 hrs by serial dilution method; assay type: functional; conditions: NCIM 2239, 24 h; method in brief: as §4
Salmonella typhimurium [12] = assay: Antimicrobial activity against Salmonella Typhimurium NCIM 2501 after 24 hrs by serial dilution method; assay type: functional, Salmonella enterica subsp. enterica serovar Typhimurium; conditions: Salmonella enterica, NCIM 2501, 24 h
Bacillus subtilis [13] = assay: Antimicrobial activity against Bacillus subtilis NCIM 2063 after 24 hrs by serial dilution method; assay type: functional; conditions: NCIM 2063, 24 h; method in brief: as §4
[14] = system: Rhodococcus corynebacterioides; assay: Antimicrobial activity against Corynebacterium rubrum NCIM 2252 after 24 hrs by serial dilution method; assay type: functional; conditions: Rhodococcoides corynebacterioides, NCIM 2252, 24 h; method in brief: as §4
Aspergillus fumigatus = assay: Antimicrobial activity against Aspergillus fumigatus NCIM 902 after 72 hrs by serial dilution method; assay type: functional; conditions: NCIM 902, 72 h; method in brief: as §5
Bacillus cereus = assay: Antimicrobial activity against Bacillus cereus NCIM 2155 after 24 hrs by serial dilution method; assay type: functional; conditions: NCIM 2155, 24 h; method in brief: as §4
Aspergillus niger [15] = assay: Antimicrobial activity against Aspergillus niger NCIM 1196 at 500 ug/disk after 72 hrs by disk diffusion method

| SMILES | zone of inhibition at 1000 µg/disc (Bacillus subtilis [1]) [mm] | zone of inhibition at 1000 µg/disc (Aliivibrio fischeri) [mm] | zone of inhibition at 500 µg/disc (Salmonella typhimurium [2]) [mm] | zone of inhibition at 500 µg/disc (Aspergillus niger [3]) [mm] | zone of inhibition at 1000 µg/disc (Aspergillus niger [4]) [mm] | zone of inhibition at 1000 µg/disc (Rhodotorula mucilaginosa [5]) [mm] | zone of inhibition at 1000 µg/disc (Aspergillus parasiticus) [mm] | zone of inhibition at 1000 µg/disc (Klebsiella aerogenes [6]) [mm] | zone of inhibition at 1000 µg/disc (Pseudomonas aeruginosa [7]) [mm] | MIC (Staphylococcus) [µg/mL] | MIC (Proteus vulgaris) [µg/mL] | MIC (Aspergillus niger [8]) [µg/mL] | MIC (Rhodotorula mucilaginosa [9]) [µg/mL] | MIC (Penicillium chrysogenum) [µg/mL] | MIC (Lipomyces lipofer) [µg/mL] | MIC (Klebsiella aerogenes [11]) [µg/mL] | MIC (Salmonella typhimurium [12]) [µg/mL] | MIC (Bacillus subtilis [13]) [µg/mL] | MIC [14] [µg/mL] | MIC (Bacillus cereus) [µg/mL] | further results |
| --- | --- | --- | --- | --- | --- | --- | --- | --- | --- | --- | --- | --- | --- | --- | --- | --- | --- | --- | --- | --- | --- |
| O=C1CCCC2=C1C(c1ccc(O)cc1)c1ccc3ccccc3c1N2 (stereo not drawn) | 11 | 9 | 7 | 9 | 9 | 14 | 13 | 10 | 9 | 62.5 (≈ 183 µM) | 125 (≈ 366 µM) | 62.5 (≈ 183 µM) | 7.8 (≈ 22.8 µM) | 125 (≈ 366 µM) | 62.5 (≈ 183 µM) | 62.5 (≈ 183 µM) | 125 (≈ 366 µM) | 31.2 (≈ 91.4 µM) | 125 (≈ 366 µM) | – | MIC (Pseudomonas aeruginosa [10]): 125 µg/mL (≈ 366 µM) |
| O=C1CCCC2=C1C(c1ccc(Cl)cc1)c1ccc3ccccc3c1N2 (stereo not drawn) | 12 | 9 | 9 | 8 | 8 | 16 | 12 | 9 | 10 | 62.5 (≈ 174 µM) | 125 (≈ 347 µM) | 62.5 (≈ 174 µM) | 3.9 (≈ 10.8 µM) | 125 (≈ 347 µM) | 125 (≈ 347 µM) | 125 (≈ 347 µM) | 62.5 (≈ 174 µM) | 31.2 (≈ 86.7 µM) | 125 (≈ 347 µM) | 15.6 (≈ 43.4 µM) | MIC (Aspergillus fumigatus): 62.5 µg/mL (≈ 174 µM); MIC (Pseudomonas aeruginosa [10]): 62.5 µg/mL (≈ 174 µM) |
| CC1(C)CC(=O)C2=C(C1)Nc1c(ccc3ccccc13)C2c1ccc(O)cc1 (stereo not drawn) | 10 | 9 | 9 | 8 | 10 | 23 | 14 | 12 | 9 | 125 (≈ 338 µM) | 125 (≈ 338 µM) | 62.5 (≈ 169 µM) | 3.9 (≈ 10.6 µM) | 125 (≈ 338 µM) | 62.5 (≈ 169 µM) | 31.2 (≈ 84.4 µM) | 31.2 (≈ 84.4 µM) | 62.5 (≈ 169 µM) | 62.5 (≈ 169 µM) | 31.2 (≈ 84.4 µM) | MIC (Pseudomonas aeruginosa [10]): 62.5 µg/mL (≈ 169 µM) |
| O=C1CCCC2=C1C(c1ccccc1O)c1ccc3ccccc3c1N2 (stereo not drawn) | 10 | – | – | – | 9 | 13 | 10 | – | – | – | – | 125 (≈ 366 µM) | 15.6 (≈ 45.7 µM) | 125 (≈ 366 µM) | – | – | – | 62.5 (≈ 183 µM) | – | 125 (≈ 366 µM) | diameter of the inhibition zone (DIZ) (Aliivibrio fischeri): inactive; diameter of the inhibition zone (DIZ) (Salmonella typhimurium [2]; Salmonella enterica subsp. enterica serovar Typhimurium): inactive; diameter of the inhibition zone (DIZ) (Klebsiella aerogenes [6]): inactive; diameter of the inhibition zone (DIZ) (Pseudomonas aeruginosa [7]): inactive; MIC (Aspergillus fumigatus): 62.5 µg/mL (≈ 183 µM); diameter of the inhibition zone (DIZ) (Aspergillus niger [15]): inactive |
| O=C1CCCC2=C1C(c1cccc([N+](=O)[O-])c1)c1ccc3ccccc3c1N2 (stereo not drawn) | 12 | 9 | 7 | 7 | 7 | 14 | 13 | 9 | – | 62.5 (≈ 169 µM) | 125 (≈ 337 µM) | 125 (≈ 337 µM) | 3.9 (≈ 10.5 µM) | – | 62.5 (≈ 169 µM) | 125 (≈ 337 µM) | 62.5 (≈ 169 µM) | 31.2 (≈ 84.2 µM) | 125 (≈ 337 µM) | 62.5 (≈ 169 µM) | diameter of the inhibition zone (DIZ) (Pseudomonas aeruginosa [7]): inactive; MIC (Aspergillus fumigatus): 125 µg/mL (≈ 337 µM) |
